As usually defined, the apparent Kd is the concentration giving half-maximal binding under the conditions of the assay.

Data on 48 sequences can be found in the EternaBench riboswitch data.

The data set concerns MS2 coat protein. The experiment in a line: apparent Kd, MS2 coat protein; higher = weaker binding; RNA-MaP array; FMN 200 µM where present. An outline of the steps:
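Two titrations, one without ligand and one with constant ligand, were run with SNAP-549-labelled MS2 coat protein from 0.7 or 1.5 nM, doubling to 3 µM. The targets were designs transcribed by stalled E. coli RNA polymerase on Illumina sequencing-chip clusters, in 100 mM Tris-HCl pH 7.5, 80 mM KCl, 4 mM MgCl2, BSA, DTT, yeast tRNA and Tween-20. The apparent Kd is the median of filtered per-cluster binding-curve fits, with green signal normalised to red-channel RNA signal and control-cluster median Fmax.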

Setting [1] is: designed as: ON switch for flavin mononucleotide, no ligand.
The mark [2] stands for this setting: ligand present: flavin mononucleotide, designed as: ON switch for flavin mononucleotide.
[3] abbreviates: designed as: OFF switch for flavin mononucleotide, no ligand.
Where [4] appears, read: ligand present: flavin mononucleotide, designed as: OFF switch for flavin mononucleotide.

For the sequence “GCCAUCAUAUGAGGAUAUGACACCGAAACGGUGUCAGAAGGCAUGUCGAUAGACAUGAGGAUCACCCAUGUUUAGAUGAUGGCA”, the “apparent Kd” value reads like this: under setting [1], 104 nM; under setting [2], 21.5 nM.
With “AAAAAGGGAGGAUAUACAUGAGGAUCACCCAUGUAAAAAAAAACAAAAAAAAAAAAAAGUAGAAGGCCCAAAAA”, the “apparent Kd” value was determined as 54.8 nM under setting [3] and 47.8 nM under setting [4].
Consider “CUUUCUUGCAAGGAUAUGCAAUUUAUUAUUUAUGCAGAAGGUGCUACAUGAGGAUCACCCAUGUUUCUGGGUUU”, for which the “apparent Kd” value was 146 nM under setting [3] and 208 nM under setting [4].
In the case of “AACCGACAUGAGGAUCACCCAUGUCAGGAUAUGGACUGACACCGAAAGGGUGGCGGAACCAGAAGGGACUGGGC”, the “apparent Kd” value reads like this: under setting [3], 36.3 nM; under setting [4], 96.5 nM.
“CCUGUGUGAGGAUAUGUACUGCUCCUGUCCAACAGUGUAGAGCAGAAGGCACAUGAGGAUCACCCAUGUGAAAA”: the “apparent Kd” value is, setting by setting: under setting [3], 26.2 nM; under setting [4], 23.1 nM.
“CGCAACUUUUCUCAUGUAAACAUGAGGAUCACCCAUGUAAUGAGAAGGAGGAGAAAGAGAGAAUCCUAGGAUAUCAGAGUUGCG”: the “apparent Kd” value is 6.29 nM under setting [3] and 6.53 nM under setting [4].
Regarding “CCAGCGUGUGUGAGGAUAUGCUGGUCCUUGGAUCAGCAGAAGGCACAUGAGGAUCACCCAUGUGAGGACGUUGG”, the “apparent Kd” value is 22.4 nM under setting [3] and 94.5 nM under setting [4].
As for “AACAGGUUCACAUGAGGAUCACCCAUGUUAGCCUAACGUAGGAGAAGGGCGGUAGCUGGGCUGACGUAGGAUAUCCUACUGUGA”, the “apparent Kd” value under setting [1] came to 10 nM and the “apparent Kd” value under setting [2] is 5.79 nM.
Turning to “GAACAGGGAGGAUAUACAGAUCCUCGUGCCUGCGGACCAAGACAUGAGGAUCACCCAUGUAGAAGGCCCGAAAA”, the “apparent Kd” value came out at 15.3 nM under setting [3] and 10.5 nM under setting [4].
For the sequence “GCCUAGACUAGGCCCACGGCAUCACAGGAUAUGCCAAUCACAUGAGGAUCACCCAUGUCAACUCCGCAGAAGGGUGAUAUCGUG”, the “apparent Kd” value under setting [1] is 235 nM and the “apparent Kd” value under setting [2] turned out to be 14.3 nM.
Taken in the same sequence, the figures for “GCCAUCGCAUGAGGAUAUGGCACCGAAACGGUGCCAGAAGGCAUGUCAAUAGACAUGAGGAUCACCCAUGUAUUAUCGAUGGCA” were 274 nM and 29.1 nM.
Consider “CGCUAGUCAGGAUAUACGAACAUGUCAAAAGACGUGAAGGGACAUGAGGAUCACCCAUGUAGAAGGGACUAGCU”, for which the “apparent Kd” value runs as follows: under setting [3], 27 nM; under setting [4], 182 nM.
On to “GAGCGGGAAACAUGAGGAUCACCCAUGUGAUGUAUCCUCACGUAGGAUAUGCACACGAGAAGUGUGCAGAAGGGCGACCCGGUC”, for which the “apparent Kd” value was found to be 1100 nM under setting [3] and 1260 nM under setting [4].
Take “CAGUACUGAGGAUAUACAUGAGGAUCACCCAUGUGUUCCAGCUAGGAAACUAGCAAAAGUAGAAGGCAGUUCUG”: the “apparent Kd” value is, setting by setting: under setting [3], 20.2 nM; under setting [4], 182 nM.
“UAAUCUCAGAUAGGAUAUAUAGGAUGAUUUAAGACUGAACAUGAGGAUCACCCAUGUGAUUAUCUGUAGAAGGAUCAAUGACCC”: the “apparent Kd” value by setting is: under setting [1], 389 nM; under setting [2], 348 nM.
As for “CCGAAUAAGCAGGAUAUCGUAUCGGAAACGAUACGAGAAGGGCUAACAUGAGGAUCACCCAUGUUCCUUAACGG”, the “apparent Kd” value under setting [3] is 22.1 nM and the “apparent Kd” value under setting [4] turned out to be 23.5 nM.
Regarding “UCGUCCAUGUCAGGAUAUGGCGGUAAAGAAAGGCUAGAAGGGACAUGAGGAUCACCCAUGUGCUCUUACGUGCACGGGCUGCGC”, the “apparent Kd” value under setting [3] was found to be 6.47 nM and the “apparent Kd” value under setting [4] is 8.18 nM.
Taken in the same sequence, the figures for “GGUGGACAUGAGGAUCACCCAUGUGAGGAUAUCGGCCGGUUCGUGGUGGCUGGCCUCUCGAGAAGGCGCAUAGU” were 58.1 nM and 71.9 nM.
The corresponding values for “GUCAGCUCGUGAGGAUAUACAACACUGCUUCGGCAGUGUAUUAAGCUCACAUGAGGAUCACCCAUGUAGAAGGCACGAGCUGAU” are 5.37 nM and 11.2 nM.
Turning to “AAUUAAUUAAUUAAUUGGACGAUACAUGAGGAUCACCCAUGUAAGGAUAUGCAGUGGAAUACACUGCAGAAGGUACAUACGUCC”, the “apparent Kd” value was 15.4 nM under setting [3] and 25.5 nM under setting [4].
The corresponding values for “GUCAGCUCGUGAGGAUAUACAACACAGCUUCGGCAGUGUAUUAAGAUCACAUGAGGAUCACCCAUGUAGAAGGCACGAGCUGAU” are 13.1 nM and 209 nM.
Consider “CUUCUGUGAGGAUAUUGACCAGUAGCUGACCUAGUACUGGAUGAGAAGGCACAUGAGGAUCACCCAUGUGGCAC”, for which the “apparent Kd” value turned out to be 19.5 nM under setting [3] and 104 nM under setting [4].
In the case of “GGGUACAUCGGAGGAUAUCAUGUAGAUACAUGAGGAUCACCCAUGUCGUACGAGAGUACGGAGAUUGAGAAGGCCGAUGUACCG”, the “apparent Kd” value by setting is: under setting [1], 31 nM; under setting [2], 14.7 nM.
On to “AUCAUGAGAGGAUAUACAUGAGGAUCACCCAUGUGGUAAACACCAUGAGCUCAUUUACGUAGAAGGCUCAUUUG”, for which the “apparent Kd” value under setting [3] was 27.6 nM and the “apparent Kd” value under setting [4] was determined as 61.1 nM.
Take “CCGGCUUAGGAGGAUAUAGGAGUCGAUAGACACCUAGAAGGCCUAACAUGAGGAUCACCCAUGUGUCCUACCGG”: the “apparent Kd” value turned out to be 17.8 nM under setting [3] and 61.5 nM under setting [4].
Taken in the same sequence, the figures for “UCAUGUUAGCAGGAUAUGCUAUUUAUUUUUUAUGCAGAAGGGCUUACAUGAGGAUCACCCAUGUAUUAAGUUUU” were 154 nM and 19.1 nM.
“UGUCGGAGCAGAGGAUAUUACAUGAGGAUCACCCAUGUAUGAACCAACAGCUGGAAACAGCAAUGUAAGAAGGCUGCUCCGACA”: the “apparent Kd” value by setting is: under setting [3], 10.4 nM; under setting [4], 131 nM.
As for “GGGCAAAAGUAGAAGGGAUAUACGAAAAGUAUAUCAGGAUAUACAUGAGGAUCACCCAUGUUCUGAAAGUGAAAAUCCUCCCUA”, the “apparent Kd” value under setting [3] was 40.8 nM and the “apparent Kd” value under setting [4] is 317 nM.
In the case of “AAAAAUGGAGGAUAUACAUGAGGAUCACCCAUGUGUGGCUAUACUAUGUGCUCUUCAGGUAGAAGGCCAAAAAA”, the “apparent Kd” value runs as follows: under setting [3], 42.6 nM; under setting [4], 201 nM.
On to “UUUAGUUUAGGAUAUGUAGACGUUAACAUGAGGAUCACCCAUGUAGAUCCUGAAUUGGCUACAGAAGGAAGCAUUU”, for which the “apparent Kd” value by setting is: under setting [3], 285 nM; under setting [4], 531 nM.
Consider “GCCAGGCAUGUAGGAUAUCCAUUGCGUCGCGUUGGAGAAGGGCAGCACACAUGAGGAUCACCCAUGUGGUCUCCCAUGUAGUGU”, for which the “apparent Kd” value under setting [3] is 163 nM and the “apparent Kd” value under setting [4] stood at 206 nM.
The corresponding values for “CAGCAAAAGUAGAAGGCAGUACUGAUUCAGUACUGAGGAUAUACAUGAGGAUCACCCAUGUGUUCCAGCUGAAUAAUAAAAUAA” are 8.89 nM and 116 nM.
“GUGGAGUAAGGAUAUACAUGAGGAUCACCCAUGUGAGGGUAUGAGAAGGGAAUGAGAGGUAGAAGGUACGAGGG”: the “apparent Kd” value was 172 nM under setting [3] and 107 nM under setting [4].
In the case of “UGAAUGUGAGGAUAUGGUGAGUAGUGCCUGAGCGCUGCUCACCAGAAGGCACAUGAGGAUCACCCAUGUACUUG”, the “apparent Kd” value turned out to be 66.9 nM under setting [3] and 215 nM under setting [4].
As to “CCGGGCGGUUUGCCCACACUGUCACAGGAUAUGCCCAAAACAUGAGGAUCACCCAUGUCAAAUACGCAGAAGGGUGAUCGGAAA”, the “apparent Kd” value came out at 55.8 nM under setting [1] and 37 nM under setting [2].
For “CCUUGACAUGAGGAUCACCCAUGUGAGGAUAUAGAAUACUUCAUACACUGACCUCCUUCUAGAAGGCACAUCUC”, the “apparent Kd” value was found to be 15.3 nM under setting [3] and 15.1 nM under setting [4].
With “GCUAUCGGGUGAGGAUAUAUGAUUGUGAUUAAAAUAGAAGGCAUCUCAGAAGACAUGAGGAUCACCCAUGUAGUUAAGAUGGCU”, the “apparent Kd” value reads like this: under setting [1], 15.3 nM; under setting [2], 12.8 nM.
As for “GCAACGCCUGACAUGAGGAUCACCCAUGUUAGAUUGUUAUGUCAGGAUAUUGUCUAGAAACUAGACAAGAAGGGAUGCGUUGCU”, the “apparent Kd” value was 304 nM under setting [1] and 21.8 nM under setting [2].
Turning to “CGAUGACAUAGUCAUCCGUAACGGACAUGAGGAUCACCCAUGUAGGAUAUGCUACUCAACGAGUAGCAGAAGGACAUGAGUCUU”, the “apparent Kd” value runs as follows: under setting [3], 38.3 nM; under setting [4], 347 nM.
Regarding “UCCCUAAGGCGGACCGACCAUACAUGAGGAUCACCCAUGUCGAGAAGGUGCUCACGGGUGGGUGGCAAGGAUAUCGGGUCGGAA”, the “apparent Kd” value by setting is: under setting [1], 69.8 nM; under setting [2], 36.5 nM.
On to “ACUGCCACAGGAUAUACGAAACUCUUGGGUUCCGCCGUGUGACAUGAGGAUCACCCAUGUAGAAGGGUGGCUUA”, for which the “apparent Kd” value reads like this: under setting [3], 606 nM; under setting [4], 416 nM.
“UCGUUGUCAGGAUAUCGUUAAUUUAGUUGUUUGUAUUAGUUCGAGAAGGGACAUGAGGAUCACCCAUGUUUGCU”: the “apparent Kd” value under setting [3] is 30.1 nM and the “apparent Kd” value under setting [4] came out at 70.9 nM.
With “AAGCUUGAUCCUCGUGUAUACAUGAGGAUCACCCAUGUGACGCAGGAUAUAGGCGUGUUAGUAGCCUAGAAGGGCGAGCAGCGA”, the “apparent Kd” value stood at 128 nM under setting [3] and 73.5 nM under setting [4].
The corresponding values for “GGAUCGUAUGUCAGGAUAUACCACUGGAUACAGUGGUAGAAGGGACAUGAGGAUCACCCAUGUUCUAUCGAUCC” are 15.9 nM and 20.4 nM.
Regarding “UUGUUGUGUGUAGGAUAUGCGUGUUAUUAUUAUGCAGAAGGACAUGAGGAUCACCCAUGUGUAUUGUUAUUAUAUAUUAUAUAU”, the “apparent Kd” value is 21.4 nM under setting [3] and 22.5 nM under setting [4].
In the case of “GACUUGUUAGGAUAUCUUACAUUUGCAUCAUAGUAACCUUUGGAGAAGGGACAUGAGGAUCACCCAUGUUUGGA”, the “apparent Kd” value under setting [3] came out at 40.1 nM and the “apparent Kd” value under setting [4] is 36.6 nM.
With “UGUCGGAGCAGAGGAUAUUACAUGAGGAUCACCCAUGUAUGAACCAGUAGCUGGAAACAGCAAUGUAAGAAGGCUGCUCCGACA”, the “apparent Kd” value came to 10.9 nM under setting [3] and 91.3 nM under setting [4].
For the sequence “GUGGUACAUGAGGAUCACCCAUGUCAGGAUAUCGUGUGUUUUUUUUCGGCCGCGCGUGCGAGAAGGGACGUCUU”, the “apparent Kd” value stood at 19.6 nM under setting [3] and 19.4 nM under setting [4].
